From publication PMC6645658 (ACS Omega, 2017)

Assay: In vivo rat BBB penetration
Outline: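 Rats were dosed iv, and plasma and brain tissue were sampled at 0.25 h after dosing. Plasma concentration is in ng/mL and brain concentration in ng/g. Kp-unbound was derived using the unbound fractions measured in rat plasma and rat brain tissue, and was used to judge blood-brain barrier penetration.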

COc1ccsc1CNCC[C@@]1(c2ccccn2)CCOC2(CCCC2)C1 [TRV130, [(3-methoxythiophen-2-yl)methyl]({2-[(9R)-9-(pyridine-2yl)-6-oxaspiro-[4,5]decan-9-yl]ethyl})amine]
concentration at 0.25 h (brain, iv): 315 ng/g
Kp at 0.25 h (brain/plasma, intravenous): 0.936
